From ChEMBL document CHEMBL2331240, “Focused library development of 2-phenylacrylamides as broad spectrum cytotoxic agents” (2013)
The source made the active and inactive calls. The rule behind the calls is not given here.

Legend:
[1] = test system: SJ-G2; test: Cytotoxicity against human SJ-G2 cells assessed as growth inhibition at 25 uM measured after 72 hrs by MTT assay; type: functional, cell-based
Outline: (§1)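 Log-phase cells were plated in duplicate at 2500–4000 cells/well in DMEM with 10% FBS, glutamine and antibiotics, at 37 °C under 5% CO2. Drug was added 24 h after plating from a 40 mM DMSO stock, to a final 25 μM. After 72 h exposure, MTT was read at 540 nm and % growth inhibition was calculated, with 100% meaning total growth inhibition.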

[2] = test system: MIA; test: (§2) Cytotoxicity against human MIA cells assessed as growth inhibition at 25 uM measured after 72 hrs by MTT assay; type: functional; outline: as §1
[3] = (§3) Cytotoxicity against human BE(2)-C cells assessed as growth inhibition at 25 uM measured after 72 hrs by MTT assay; type: functional; details: read-out: GI; outline: as §1
[4] = test system: A-431; test: Cytotoxicity against human A431 cells assessed as growth inhibition at 25 uM measured after 72 hrs by MTT assay; type: functional, cell-based; outline: as §1
[5] = test system: DU-145; test: Cytotoxicity against human DU145 cells assessed as growth inhibition at 25 uM measured after 72 hrs by MTT assay; type: functional, cell-based; outline: as §1
[6] = test system: A2780; test: Cytotoxicity against human A2780 cells assessed as growth inhibition at 25 uM measured after 72 hrs by MTT assay; type: functional; outline: as §1
[7] = test system: NCI-H460; test: Cytotoxicity against human H460 cells assessed as growth inhibition at 25 uM measured after 72 hrs by MTT assay; type: functional, cell-based; outline: as §1
[8] = test system: SW480; test: Cytotoxicity against human SW480 cells assessed as growth inhibition at 25 uM measured after 72 hrs by MTT assay; type: functional; details: for inhibition of growth at 25 µM: SW480, 72 h, read-out: GI; outline: as §1
[9] = test system: MCF7; test: Cytotoxicity against human MCF7 cells assessed as growth inhibition at 25 uM measured after 72 hrs by MTT assay; type: functional; details: MCF7, 72 h, read-out: GI; outline: as §1
[10] = test system: HT-29; test: Cytotoxicity against human HT-29 cells assessed as growth inhibition at 25 uM measured after 72 hrs by MTT assay; type: functional, cell-based; outline: as §1
[11] = test system: SMA; test: Cytotoxicity against mouse SMA cells assessed as growth inhibition at 25 uM measured after 72 hrs by MTT assay
[12] = as §2; type: functional; details: read-out: GI; outline: as §1
[13] = test system: BE(2)-C; test: as §3; type: functional; outline: as §1
[14] = Cytotoxicity against human MIA cells assessed as growth inhibition at 100 uM measured after 72 hrs by MTT assay; type: functional; details: read-out: GI
[15] = Cytotoxicity against human SJ-G2 cells assessed as growth inhibition at 100 uM measured after 72 hrs by MTT assay; type: functional; details: SJ-G2, 72 h, read-out: GI
[16] = test system: DU-145; test: Cytotoxicity against human DU145 cells assessed as growth inhibition at 100 uM measured after 72 hrs by MTT assay; type: functional; details: DU-145, 72 h, read-out: GI
[17] = Cytotoxicity against human BE(2)-C cells assessed as growth inhibition at 100 uM measured after 72 hrs by MTT assay; type: functional; details: read-out: GI
[18] = test system: A-431; test: Cytotoxicity against human A431 cells assessed as growth inhibition at 100 uM measured after 72 hrs by MTT assay; type: functional; details: A-431, 72 h, read-out: GI
[19] = test system: A2780; test: Cytotoxicity against human A2780 cells assessed as growth inhibition at 100 uM measured after 72 hrs by MTT assay; type: functional; details: A2780, 72 h, read-out: GI
[20] = Cytotoxicity against human H460 cells assessed as growth inhibition at 100 uM measured after 72 hrs by MTT assay; type: functional; details: NCI-H460, 72 h, read-out: GI
[21] = test system: SW480; test: Cytotoxicity against human SW480 cells assessed as growth inhibition at 100 uM measured after 72 hrs by MTT assay; type: functional; details: SW480, 72 h, read-out: GI
[22] = test system: MCF7; test: Cytotoxicity against human MCF7 cells assessed as growth inhibition at 100 uM measured after 72 hrs by MTT assay; type: functional; details: MCF7, 72 h, read-out: GI
[23] = test system: HT-29; test: Cytotoxicity against human HT-29 cells assessed as growth inhibition at 100 uM measured after 72 hrs by MTT assay; type: functional; details: HT-29, 72 h, read-out: GI
[24] = Cytotoxicity against human SJ-G2 cells assessed as growth inhibition measured after 72 hrs by MTT assay; type: functional; details: SJ-G2, 72 h
Outline: (§4)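 Cells in log phase were seeded in duplicate at 2500–4000 cells/well in supplemented DMEM (37 °C, 5% CO2). Drug from a 40 mM DMSO stock was added on day 0, 24 h post-plating. Read-out was MTT absorbance at 540 nm after 72 h.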

[25] = Cytotoxicity against human MIA cells assessed as growth inhibition measured after 72 hrs by MTT assay; type: functional; outline: as §4
[26] = test system: DU-145; test: Cytotoxicity against human DU145 cells assessed as growth inhibition measured after 72 hrs by MTT assay; type: functional; details: DU-145, 72 h; outline: as §4
[27] = Cytotoxicity against human BE(2)-C cells assessed as growth inhibition measured after 72 hrs by MTT assay; type: functional; outline: as §4
[28] = Cytotoxicity against human H460 cells assessed as growth inhibition measured after 72 hrs by MTT assay; type: functional; details: NCI-H460, 72 h; outline: as §4
[29] = test system: A-431; test: Cytotoxicity against human A431 cells assessed as growth inhibition measured after 72 hrs by MTT assay; type: functional; details: A-431, 72 h; outline: as §4
[30] = test system: MCF7; test: Cytotoxicity against human MCF7 cells assessed as growth inhibition measured after 72 hrs by MTT assay; type: functional; details: MCF7, 72 h; outline: as §4
[31] = test system: A2780; test: Cytotoxicity against human A2780 cells assessed as growth inhibition measured after 72 hrs by MTT assay; type: functional; details: A2780, 72 h; outline: as §4
[32] = test system: HT-29; test: Cytotoxicity against human HT-29 cells assessed as growth inhibition measured after 72 hrs by MTT assay; type: functional; details: HT-29, 72 h; outline: as §4
[33] = test system: SW480; test: Cytotoxicity against human SW480 cells assessed as growth inhibition measured after 72 hrs by MTT assay; type: functional; details: SW480, 72 h; outline: as §4
[34] = Cytotoxicity against mouse SMA cells assessed as growth inhibition measured after 72 hrs by MTT assay
[35] = Cytotoxicity against mouse SMA cells assessed as growth inhibition at 100 uM measured after 72 hrs by MTT assay; details: read-out: GI

N#C/C(=C\c1ccc(Cl)c(Cl)c1)C(=O)c1c[nH]c2ccccc12
growth inhibition (GI) [1]: inactive
growth inhibition (GI) [2]: inactive
inhibition of growth at 25 µM [3]: 33%
growth inhibition (GI) [4]: inactive
growth inhibition (GI) [5]: inactive
inhibition of growth at 25 µM ([6]; A2780, 72 h, read-out: GI): 32%
growth inhibition (GI) [7]: inactive
inhibition of growth at 25 µM [8]: 33%
inhibition of growth at 25 µM [9]: 42%
growth inhibition (GI) [10]: inactive
growth inhibition (GI) [11]: inactive

COc1ccc(CNC(=O)/C(C#N)=C/c2cc3ccccc3o2)cc1
growth inhibition (GI) [1]: inactive
inhibition of growth at 25 µM [12]: 34%
growth inhibition (GI) [13]: inactive
growth inhibition (GI) [4]: inactive
growth inhibition (GI) [5]: inactive
growth inhibition (GI) [6]: inactive
growth inhibition (GI) [7]: inactive
growth inhibition (GI) [8]: inactive
inhibition of growth at 25 µM [9]: 40%
growth inhibition (GI) [10]: inactive
growth inhibition (GI) [11]: inactive

N#C/C(=C\c1ccc(Cl)cc1)C(=O)c1ccc[nH]1
inhibition of growth at 100 µM [14]: 31%
inhibition of growth at 100 µM [15]: 31%
inhibition of growth at 100 µM [16]: 31%
inhibition of growth at 100 µM [17]: 31%
inhibition of growth at 100 µM [18]: 31%
inhibition of growth at 100 µM [19]: 31%
inhibition of growth at 100 µM [20]: 31%
inhibition of growth at 100 µM [21]: 31%
inhibition of growth at 100 µM [22]: 31%
inhibition of growth at 100 µM [23]: 31%
GI50 [24]: 37 µM
GI50 [25]: 48 µM
GI50 [26]: 61 µM
GI50 [27]: 34 µM
GI50 [28]: 43 µM
GI50 [29]: 52 µM
GI50 [30]: 27 µM
GI50 [31]: 35 µM
GI50 [32]: 36 µM
GI50 [33]: 34 µM
GI50 [34]: 38 µM
inhibition of growth at 100 µM [35]: 31%

N#C/C(=C\c1c[nH]c2ccccc12)C(=O)c1ccc[nH]1
growth inhibition (GI) [1]: inactive
growth inhibition (GI) [2]: inactive
inhibition of growth at 25 µM [3]: 49%
growth inhibition (GI) [4]: inactive
growth inhibition (GI) [5]: inactive
growth inhibition (GI) [6]: inactive
growth inhibition (GI) [7]: inactive
inhibition of growth at 25 µM [8]: 43%
inhibition of growth at 25 µM [9]: 56%
growth inhibition (GI) [10]: inactive
growth inhibition (GI) [11]: inactive
